Data: ChEMBL document CHEMBL4052597, “Symmetrically Substituted Xanthone Amphiphiles Combat Gram-Positive Bacterial Resistance with Enhanced Membrane Selectivity” (J Med Chem, 2017)
≈ marks a conversion by molar mass, not a printed value.

Experiments:
Bacillus cereus = assay: Antibacterial activity against Bacillus cereus ATCC 11778 after 24 hrs by two fold dilution assay; assay type: functional; details: ATCC 11778, 24 h
Procedure, shortened: (§1)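 Broth macro-dilution per CLSI in cation-adjusted Mueller-Hinton broth; compounds dissolved in DMF, diluted in PBS to 1000 µg/mL stock, then serial 2-fold dilutions in CA-MHB in tubes. Inoculum from 18-20 h TSA colonies (direct colony suspension), adjusted to about 5× 10^5 CFU/mL. MIC read after 24 h at 35 °C as lowest concentration with no visible growth; biological replicates.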

Staphylococcus aureus [1] = assay: Antibacterial activity against methicillin-resistant Staphylococcus aureus DM 9808R after 24 hrs by two fold dilution assay; assay type: functional
Procedure, shortened: (§2)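 CLSI broth macrodilution in cation-adjusted Mueller-Hinton broth. Compounds were dissolved in DMF and diluted in PBS to a 1000 µg/mL stock, then serially 2-fold diluted in CA-MHB. The inoculum came from colonies on 18-20 h TSA plates (direct colony suspension), adjusted to ~5×10^5 CFU/mL. Incubation was 24 h at 35 °C. MIC is the lowest concentration with no visible growth versus control. Biological replicates.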

Staphylococcus aureus [2] = assay: Antibacterial activity against methicillin-resistant Staphylococcus aureus DM 21455 after 24 hrs by two fold dilution assay; assay type: functional; details: DM 21455, 24 h; procedure, shortened: as §2
Staphylococcus aureus [3] = assay: Antibacterial activity against Staphylococcus aureus DM 4001R after 24 hrs by two fold dilution assay; assay type: functional; procedure, shortened: as §2
Enterococcus hirae = assay: Antibacterial activity against Enterococcus hirae ATCC 9790 after 24 hrs by two fold dilution assay; assay type: functional; details: ATCC 9790, 24 h; procedure, shortened: as §1
Enterococcus faecalis = assay: Antibacterial activity against Enterococcus faecalis ATCC 29212 after 24 hrs by two fold dilution assay; assay type: functional; details: ATCC 29212, 24 h; procedure, shortened: as §1
Enterococcus faecium [4] = assay: Antibacterial activity against vancomycin A-resistant Enterococcus faecium VRE 1008 after 24 hrs by two fold dilution assay; assay type: functional; details: VRE 1008, 24 h; procedure, shortened: as §2
Enterococcus faecium [5] = assay: Antibacterial activity against vancomycin A-resistant Enterococcus faecium VRE 1007 after 24 hrs by two fold dilution assay; assay type: functional; details: VRE 1007, 24 h; procedure, shortened: as §2
Enterococcus faecium [6] = assay: Antibacterial activity against vancomycin A-resistant Enterococcus faecium VRE 1006 after 24 hrs by two fold dilution assay; assay type: functional; details: VRE 1006, 24 h; procedure, shortened: as §2
Staphylococcus aureus [7] = assay: Antibacterial activity against methicillin-resistant Staphylococcus aureus ATCC BAA-38 after 24 hrs by two fold dilution assay; assay type: functional; details: ATCC BAA-38, 24 h; procedure, shortened: as §2
Staphylococcus aureus [8] = assay: Antibacterial activity against methicillin-resistant Staphylococcus aureus ATCC 700699 after 24 hrs by two fold dilution assay; assay type: functional; details: Mu50, 24 h; procedure, shortened: as §2
Staphylococcus aureus [9] = assay: Antibacterial activity against methicillin-resistant Staphylococcus aureus ATCC 43300 after 24 hrs by two fold dilution assay; assay type: functional; details: ATCC 43300, 24 h; procedure, shortened: as §2
Staphylococcus aureus [10] = assay: Antibacterial activity against methicillin-resistant Staphylococcus aureus DB57964 after 24 hrs by two fold dilution assay; assay type: functional; details: DB57964, 24 h; procedure, shortened: as §2
Staphylococcus aureus [11] = assay: Antibacterial activity against methicillin-resistant Staphylococcus aureus DB68004 after 24 hrs by two fold dilution assay; assay type: functional; details: DB68004, 24 h; procedure, shortened: as §2
Staphylococcus aureus [12] = assay: Antibacterial activity against methicillin-resistant Staphylococcus aureus DB6506 after 24 hrs by two fold dilution assay; assay type: functional; details: DB6506, 24 h; procedure, shortened: as §2
Staphylococcus aureus [13] = assay: Antibacterial activity against methicillin-sensitive Staphylococcus aureus ATCC 29737 after 24 hrs by two fold dilution assay; assay type: functional; details: ATCC 29737, 24 h; procedure, shortened: as §2
Staphylococcus aureus [14] = assay: Antibacterial activity against methicillin-sensitive Staphylococcus aureus ATCC 6538 after 24 hrs by two fold dilution assay; assay type: functional; details: ATCC 6538, 24 h; procedure, shortened: as §2
Staphylococcus aureus [15] = assay: Antibacterial activity against methicillin-sensitive Staphylococcus aureus ATCC 29213 after 24 hrs by two fold dilution assay; assay type: functional; details: ATCC 29213, 24 h; procedure, shortened: as §2
Staphylococcus aureus [16] = assay: Antibacterial activity against methicillin-sensitive Staphylococcus aureus DM4400R after 24 hrs by two fold dilution assay; assay type: functional; procedure, shortened: as §2
Staphylococcus aureus [17] = assay: Antibacterial activity against methicillin-sensitive Staphylococcus aureus DM4299 after 24 hrs by two fold dilution assay; assay type: functional; details: DM4299, 24 h; procedure, shortened: as §2
Staphylococcus aureus [18] = assay: Antibacterial activity against methicillin-sensitive Staphylococcus aureus DM4583R after 24 hrs by two fold dilution assay; assay type: functional; procedure, shortened: as §2
[19] = Selectivity index, ratio of HC50 for New Zealand White rabbit RBC to MIC for Staphylococcus aureus DM 4001R
Procedure, shortened: (§3)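 Ratio of HC50 to MIC. For HC50, fresh New Zealand White rabbit RBCs were pelleted (3000 rpm, 10 min), washed twice in PBS and mixed with serially diluted compounds (in DMF or PBS) at a final 4% v/v. After 60 min at 37 °C and centrifugation, supernatant absorbance was read at 576 nm. % hemolysis was normalised to 2% Triton X-100 (positive) and PBS/DMF (negative). MIC came from CA-MHB broth macrodilution, 24 h at 35 °C.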

[20] = Selectivity index, ratio of HC50 for New Zealand White rabbit RBC to MIC for methicillin-resistant Staphylococcus aureus DM 9808R; procedure, shortened: as §3
[21] = Selectivity index, ratio of HC50 for New Zealand White rabbit RBC to MIC for methicillin-resistant Staphylococcus aureus DM 21455; procedure, shortened: as §3
[22] = Selectivity index, ratio of HC50 for New Zealand White rabbit RBC to MIC for Bacillus cereus ATCC 11778; procedure, shortened: as §3

CC(C)=CCOc1cc(OCC(=O)N[C@@H](CCCNC(=N)N)C(N)=O)c2c(=O)c3c(OCC(=O)N[C@@H](CCCNC(=N)N)C(N)=O)cc(OCC=C(C)C)cc3oc2c1
MIC (Bacillus cereus): 12.5 µg/mL (≈ 15.2 µM)
MIC (Staphylococcus aureus [1]): 6.25 µg/mL (≈ 7.59 µM)
MIC (Staphylococcus aureus [2]): 6.25 µg/mL (≈ 7.59 µM)
MIC (Staphylococcus aureus [3]): 12.5 µg/mL (≈ 15.2 µM)

CN[C@H](CC(C)C)C(=O)N[C@H]1C(=O)N[C@@H](CC(N)=O)C(=O)N[C@H]2C(=O)N[C@H]3C(=O)N[C@H](C(=O)N[C@H](C(=O)O)c4cc(O)cc(O)c4-c4cc3ccc4O)[C@H](O)c3ccc(c(Cl)c3)Oc3cc2cc(c3O[C@@H]2O[C@H](CO)[C@@H](O)[C@H](O)[C@H]2O[C@H]2C[C@](C)(N)[C@H](O)[C@H](C)O2)Oc2ccc(cc2Cl)[C@H]1O [VANCOMYCIN]
MIC (Enterococcus hirae): 0.78 µg/mL (≈ 0.538 µM)
MIC (Enterococcus faecalis): 1.56 µg/mL (≈ 1.08 µM)
MIC (Enterococcus faecium [4]): > 50 µg/mL
MIC (Enterococcus faecium [5]): > 50 µg/mL
MIC (Enterococcus faecium [6]): > 50 µg/mL
MIC (Staphylococcus aureus [7]): 1.56 µg/mL (≈ 1.08 µM)
MIC (Staphylococcus aureus [8]): 1.56 µg/mL (≈ 1.08 µM)
MIC (Staphylococcus aureus [9]): 0.78 µg/mL (≈ 0.538 µM)
MIC (Staphylococcus aureus [10]): 0.78 µg/mL (≈ 0.538 µM)
MIC (Staphylococcus aureus [11]): 1.56 µg/mL (≈ 1.08 µM)
MIC (Staphylococcus aureus [12]): 0.78 µg/mL (≈ 0.538 µM)
MIC (Staphylococcus aureus [13]): 0.78 µg/mL (≈ 0.538 µM)
MIC (Staphylococcus aureus [14]): 0.78 µg/mL (≈ 0.538 µM)
MIC (Staphylococcus aureus [15]): 1.56 µg/mL (≈ 1.08 µM)
MIC (Staphylococcus aureus [16]): 0.78 µg/mL (≈ 0.538 µM)
MIC (Staphylococcus aureus [17]): 1.56 µg/mL (≈ 1.08 µM)
MIC (Staphylococcus aureus [18]): 1.56 µg/mL (≈ 1.08 µM)
MIC (Bacillus cereus): 1.56 µg/mL (≈ 1.08 µM)
MIC (Staphylococcus aureus [1]): 3.13 µg/mL (≈ 2.16 µM)
MIC (Staphylococcus aureus [2]): 1.56 µg/mL (≈ 1.08 µM)
MIC (Staphylococcus aureus [3]): 1.56 µg/mL (≈ 1.08 µM)

CC(C)=CCOc1cc(O)c2c(=O)c3c(O)cc(OCC=C(C)C)cc3oc2c1
MIC (Bacillus cereus): > 50 µg/mL
MIC (Staphylococcus aureus [1]): > 50 µg/mL
MIC (Staphylococcus aureus [2]): > 50 µg/mL
MIC (Staphylococcus aureus [3]): > 50 µg/mL

COC(=O)[C@H](CCCNC(=N)N)NC(=O)COc1cc(OC/C=C(\C)CCC=C(C)C)cc2oc3cc(OC/C=C(\C)CCC=C(C)C)cc(OCC(=O)N[C@@H](CCCNC(=N)N)C(=O)OC)c3c(=O)c12
MIC (Bacillus cereus): > 50 µg/mL
MIC (Staphylococcus aureus [1]): 50 µg/mL (≈ 50.5 µM)
MIC (Staphylococcus aureus [2]): > 50 µg/mL
MIC (Staphylococcus aureus [3]): 25 µg/mL (≈ 25.3 µM)

COC(=O)[C@H](CCCNC(=N)N)NC(=O)[C@H](CCCNC(=N)N)NC(=O)COc1cc(OC/C=C(\C)CCC=C(C)C)cc2oc3cc(OC/C=C(\C)CCC=C(C)C)cc(OCC(=O)N[C@@H](CCCNC(=N)N)C(=O)N[C@@H](CCCNC(=N)N)C(=O)OC)c3c(=O)c12
MIC (Bacillus cereus): 25 µg/mL (≈ 19.2 µM)
MIC (Staphylococcus aureus [1]): 25 µg/mL (≈ 19.2 µM)
MIC (Staphylococcus aureus [2]): 25 µg/mL (≈ 19.2 µM)
MIC (Staphylococcus aureus [3]): 25 µg/mL (≈ 19.2 µM)

CC(C)=CCOc1cc(OCC(=O)NCCCN(C)C)c2c(=O)c3c(OCC(=O)NCCCN(C)C)cc(OCC=C(C)C)cc3oc2c1
MIC (Bacillus cereus): 12.5 µg/mL (≈ 18.4 µM)
MIC (Staphylococcus aureus [1]): 12.5 µg/mL (≈ 18.4 µM)
MIC (Staphylococcus aureus [2]): 6.25 µg/mL (≈ 9.18 µM)
MIC (Staphylococcus aureus [3]): 6.25 µg/mL (≈ 9.18 µM)

COC(=O)[C@H](CCCNC(=N)N)NC(=O)COc1cc(OCC=C(C)C)cc2oc3cc(OCC=C(C)C)cc(OCC=C(C)C)c3c(=O)c12
MIC (Bacillus cereus): 1.56 µg/mL (≈ 2.25 µM)
MIC (Staphylococcus aureus [1]): 1.56 µg/mL (≈ 2.25 µM)
MIC (Staphylococcus aureus [2]): 0.78 µg/mL (≈ 1.13 µM)
MIC (Staphylococcus aureus [3]): 1.56 µg/mL (≈ 2.25 µM)
Selectivity Index [19]: 21 to 42
Selectivity Index [20]: 21 to 42
Selectivity Index [21]: 21 to 42
Selectivity Index [22]: 21 to 42

CCN(CC)CCCNC(=O)COc1cc(OCC=C(C)C)cc2oc3cc(OCC=C(C)C)cc(OCC(=O)NCCCN(CC)CC)c3c(=O)c12
MIC (Bacillus cereus): 25 µg/mL (≈ 33.9 µM)
MIC (Staphylococcus aureus [1]): 12.5 µg/mL (≈ 17 µM)
MIC (Staphylococcus aureus [2]): 6.25 µg/mL (≈ 8.48 µM)
MIC (Staphylococcus aureus [3]): 6.25 µg/mL (≈ 8.48 µM)
